Screens deposited in PubChem BioAssay by several laboratories.
VIM-2 inhibitor = VIM-2 metallo-beta-lactamase inhibitors, primary screen, biochemical, epi-absorbance readout, Pseudomonas aeruginosa enzyme; purified VIM-2, nitrocefin hydrolysis, epi-absorbance fluorescence; inhibition, % at 5.6 µM; 290,000 compounds, 0.89% hits; AID 1527, 2009;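 active = inhibition above the mean of all tested compounds plus 3 SD, cutoff set per screening run, cut at about 7.5% in these data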;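 note: red hydrolysis product quenches plate fluorescence so inhibitors raise well fluorescence; 0% = enzyme with DMSO and 100% = DMSO without enzyme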
HTR2A ag = mouse Htr2a agonists via beta-arrestin recruitment, primary screen, cell-based, luminescence; 5-hydroxytryptamine receptor 2A (Mus musculus), P35363; CHO-K1 mHTR2A beta-arrestin complementation; percent of 30 µM serotonin response; activation, % at 7.6 µM; 360,000 compounds, 0.66% hits; AID 624169, 2012;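 active = activation above a run cutoff, the mean activation of all tested compounds plus 3 SD, cut at about 14% in these data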;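 note: 0% = plate median of compound wells and 100% = 30 µM serotonin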
Target sequence (P35363 whole entry, looked up): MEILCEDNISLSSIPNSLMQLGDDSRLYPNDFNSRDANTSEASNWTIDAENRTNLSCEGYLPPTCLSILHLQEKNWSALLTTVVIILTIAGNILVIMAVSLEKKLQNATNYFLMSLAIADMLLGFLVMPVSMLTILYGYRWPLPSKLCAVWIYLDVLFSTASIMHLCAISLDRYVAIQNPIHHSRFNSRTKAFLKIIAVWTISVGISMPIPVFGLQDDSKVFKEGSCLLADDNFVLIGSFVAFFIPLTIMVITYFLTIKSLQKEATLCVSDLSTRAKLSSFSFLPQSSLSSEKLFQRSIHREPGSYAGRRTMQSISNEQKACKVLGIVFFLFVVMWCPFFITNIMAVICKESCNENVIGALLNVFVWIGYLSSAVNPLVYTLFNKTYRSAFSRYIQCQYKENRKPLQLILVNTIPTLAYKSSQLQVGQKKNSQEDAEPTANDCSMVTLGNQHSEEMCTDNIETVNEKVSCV
IMP-1 inh = IMP-1 metallo-beta-lactamase inhibitors, primary screen, biochemical, epi-absorbance readout, Pseudomonas aeruginosa enzyme. metallo-beta-lactamase IMP-1 (Pseudomonas aeruginosa). purified IMP-1, nitrocefin hydrolysis, epi-absorbance fluorescence. inhibition, % at 5.6 µM. 290,000 compounds, 0.45% hits. AID 1556, 2009;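 active = inhibition above the mean plus 3 SD of all compounds in the same screening run, cut at about 4.5% in these data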;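 note: 0% = IMP-1 with DMSO and 100% = DMSO wells lacking enzyme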
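System – purified recombinant IMP-1 beta-lactamase · Input – IMP-1 dispensed at 0.2 nM · Timing – 15 min preincubation plus 25 min reaction at 25 °C · Signal – Epi-absorbance fluorescence, 480 nm excitation, 530 nm emission · Measure – percent IMP-1 inhibition derived from blank-referenced optical density · Controls – Enzyme-plus-DMSO low control, enzyme-free DMSO high control · Replication – singlicate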
dFosB activator = activators of delta FosB homodimer, primary screen, biochemical, fluorescence polarization, TAMRA-CDK5 oligo, single point; purified delta FosB; percent of positive-control signal above neutral wells; activation, % at 25 µM; AID 493131, 2011; 340,000 compounds, 0.99% hits;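 active = mean activation above about 17%, with every replicate also reaching it, limit read from the data, passing the limit was not always enough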
Starred values were filed as active, the others as inactive; ? = inconclusive; · = no result given. A selection: hits, their analogues and other compounds. The true share with any hit is near 2.5%.

SMILES	VIM-2 inhibitor	HTR2A ag	IMP-1 inh	dFosB activator
CC(=O)Nc1cccc(NC(=O)c2cc(-c3cccnc3)nc3ccc(Cl)cc23)c1	0	8	-1	-13
COc1cc2c(cc1OC)C(COc1ccc([N+](=O)[O-])cc1)N(C(C)=O)CC2 (stereo not drawn)	0	1	-2	-7
Cc1c(C)c2cc(Cl)c(O)c(CN3CCN(C)CC3)c2oc1=O	4	6	6.2*	-9
COc1ccc([C@H]2CC(=O)C=C(c3ccc(F)cc3OCc3ccccc3)C2)cc1OC	·	-3	·	3
Cc1ccc(CN2CCc3c(OCC(=O)Nc4cc(C)ccc4C)cccc3C2=O)cc1	-4	·	-3	·
CCc1ccccc1NC(=O)CCS(=O)(=O)c1ccc(OC)cc1	-2	2	37*	-3
CCOC(=O)c1nn(-c2ccc(F)cc2)c(=O)cc1OCC(=O)Nc1ccc(OCC)cc1	·	-3	·	?
CC[C@H](C)[C@@H]1NC(=O)c2cc([N+](=O)[O-])cc(I)c2NCC[C@@H](C(N)=O)NC(=O)[C@H](CCCN=C(N)N)NC1=O	-2	·	-3	·
COc1cc2c(cc1OC)C(C)N(C(=O)c1cccs1)CC2 (stereo not drawn)	-2	1	0	5
COc1ccc(C)cc1NC(=O)Cn1c(=O)oc2ccccc21	-3	7	-3	19*
CC(C)c1nc(SCC(=O)Nc2c[nH]c(=O)[nH]c2=O)c2cnn(-c3ccccc3)c2n1	1	-3	-2	153*
O=C(c1ccc(Cl)cc1)c1c[nH]cc1-c1ccccc1	2	-4	4.5*	0
C/C(=N\O)c1noc(C)c1C(=O)Nc1nccs1	12*	2	0	-16
Nc1nc(F)nc2c1ncn2[C@@H]1O[C@H](CO)[C@@H](O)[C@@H]1O	-2	4	-4	4
c1coc(-c2nnc3sc(Cc4cccs4)nn23)c1	2	5	-4	-18
COc1ccc(OC)c2c(C)c(C)[nH]c12	8.2*	1	0	6
C=CCn1c(SCC(=O)N2CCN(C(=O)c3ccco3)CC2)nc2sc(CC)cc2c1=O	12*	3	-1	-13
CNC(=O)c1cn(-c2ccccc2)c(=O)c2ccccc12	-2	-4	6.1*	6
O=C(N/N=C/c1cc([N+](=O)[O-])ccc1O)c1cccc(NC(=O)c2cccc(Cl)c2)c1	-2	0	-2	57*
O=C(O)c1ccc(S(=O)(=O)c2ccc(Sc3ccc(C(=O)O)c(C(=O)O)c3)cc2)cc1	8.9*	5	3	4
Cc1c(S(=O)(=O)N(C)C2CCCCC2)c(=O)n(C)c(=O)n1C	·	4	·	7
Cc1ccc(N2C(=O)c3cccc4c(N)ccc(c34)C2=O)c2cccnc12	5	0	5.7*	-5
CCOC(=O)c1sc(NC(=O)c2ccoc2C)c(C(N)=O)c1C	8.0*	6	0	-59
NC(CCCCCP(=O)(c1ccccc1)c1ccccc1)C(=O)O (stereo not drawn)	4	·	28*	·
CN(C(=O)COC(=O)c1ccccc1SCC(=O)N1CCCC1)C1(C#N)CCCCC1	·	0	·	-6
SMILES	VIM-2 inhibitor	HTR2A ag	IMP-1 inh	dFosB activator
CCOc1ccccc1NC(=O)CCNS(=O)(=O)c1ccccc1	0	2	7.3*	2
CC(C)CC1C(=O)N(Cc2cn(Cc3ccco3)nn2)CCS(=O)(=O)N1Cc1ccc(-c2ccc(Cl)cc2)cc1 (stereo not drawn)	·	0	·	·
Cc1cc(=O)oc2c(C)c(OC(C)C(=O)NCCN3CCOCC3)ccc12 (stereo not drawn)	2	1	-3	-8
Cn1c2ccccc2c2cnn(CC(=O)Nc3ccccc3Br)c(=O)c21	-2	-3	-4	7
CCn1cc(C(=O)Nc2sc(C)c(C)c2C(=O)OC)cn1	1	0	-6	-9
O=c1[nH]c(N/N=C\c2ccc3c(c2)OCO3)nc2ccccc12	-4	-5	-4	34*
COc1ccc(-c2cc3c(=O)n(CC(=O)NCCCN4CCC(N5CCCCC5)CC4)ncn3n2)cc1	3	-4	-2	0
COc1ccccc1-c1c(C(F)(F)F)oc2cc(OC(=O)c3ccccc3[N+](=O)[O-])ccc2c1=O	-3	1	-5	-4
CCOC(=O)c1cc(-c2ccc(N3CCOCC3)cc2)nn1-c1ccccc1C(=O)O	1	-3	22*	-8
Cc1cccc(NC(=O)COC(=O)CN2C(=O)c3ccccc3C2=O)c1C	·	14	·	·
CCOc1cc2c(C#N)c(N3CCNCC3)nc(N)c2c(N)n1	8.7*	-2	-2	13
CC(=O)N1CCc2c(sc(NC(=O)Cc3ccc(F)cc3)c2C#N)C1	-4	-2	0	-2
CCCCCC(=O)N(O)C1CC(=O)N(c2ccccc2)C1=O (stereo not drawn)	8.1*	5	1	-12
COC(=O)COc1ccc(-c2nn(C)c(=O)c3ccccc23)cc1	4	7	-1	-13
c1ccc(CNc2ncnc3sc4c(c23)CCC4)nc1	10*	5	-3	-5
Cc1ccc(Nc2nc(N/N=C\c3ccc4c(c3)OCO4)nc(N3CCOCC3)n2)cc1	-6	-6	-4	60*
Fc1ccc(NC(=S)NN=Cc2ccccc2Cl)cc1	·	-6	·	-3
Cc1ccc(S(=O)(=O)N=N/C=C2\C=CC=CN2O)cc1	·	1	·	·
Cc1ccc(C(=O)NCCS(=O)(=O)N2CCN(c3ccccc3F)CC2)cc1[N+](=O)[O-]	-4	-1	-1	-11
COc1ccc2c(c1)[nH]c1c(=O)n(/N=C/c3ccc(OC)c(COc4ccccn4)c3)cnc12	-2	-1	-1	11
COc1cc(C(=O)Nc2ccc(-c3nc4cc(C)ccc4o3)c(O)c2)cc(OC)c1OC	-3	0	-2	27*
Cc1ccc(-n2ncc3c(=O)n(CC(=O)Nc4cccc(Cl)c4)cnc32)cc1C	-2	-4	0	42*
C#CCN1C(=O)S/C(=C\c2ccc(-c3ccc(Cl)c(C(=O)O)c3)o2)C1=O	9.3*	0	-3	-7
CCN(CC(=O)Nc1c(F)cccc1F)C(=O)c1cc(C)oc1C	·	3	·	3
Oc1ccccc1OCCOc1ccccc1OCCOc1ccccc1O	0	-5	-2	-8
SMILES	VIM-2 inhibitor	HTR2A ag	IMP-1 inh	dFosB activator
c1ccc(CCCN2CCN(c3ccccn3)CC2)cc1	0	-1	-1	3
CCOC(=O)C1CCCN(C2=NC(=O)/C(=C/c3ccc(OC)cc3)S2)C1 (stereo not drawn)	-4	3	-3	-3
NC(=O)C1CCN(C(=O)CN(C2CCCCC2)S(=O)(=O)c2ccc(F)cc2)CC1	0	-1	-2	-4
Cc1ccc(N/C(CSC(N)=O)=N\S(=O)(=O)c2ccc(C)cc2)cc1	-1	2	5.0*	-6
O=C(CSC(=S)N1CCOCC1)Nc1ccc(S(=O)(=O)Nc2ncccn2)cc1	1	1	0	-8
Cc1cc(=O)oc2c(C)c(OCC(=O)NCCCN3CCOCC3)ccc12	7.8*	-5	-1	-4
CC(=O)Nc1ccc(S(=O)(=O)NC2(c3ccccc3)C(=O)N(C)C(=O)N(C)C2=O)cc1	·	-1	·	1
